Source: article PMC11577422 (Chemical Research in Toxicology, 2024)
Where two headings read alike, the source gives them in different places. Values belong to the molecule of their own block, whether it stands above or below them.

Assays:
[1] = system: rat liver microsomes (RLM); conditions: ref Ravindranath and Boyd (1985) [9], cited from earlier work; for Km: RLM
[2] = system: primary rat hepatocytes (pRH); assay: Adduct formation; format: in vitro ADME; conditions: for AcCys-AcA formation in cell supernatants / formation of AcLys-AcA in cell supernatants: pRH incubated with 2-MF (10–1000 μM) or AcA (0.1–5 μM), 1–48 h; for AcLys-AcA in cell supernatant compared to the negative control: pRH
How it was run: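 Hepatocytes came from adult male Wistar rats (150–250 g) and were used only at ≥80% viability. Cells were seeded at 1 million cells/mL on collagen-coated dishes, allowed 3 h to attach, then PBS-washed. Incubation was at 37 °C, 5% CO₂ with test compound for 1, 6, 18, 24 or 48 h. Supernatants got 1 μM final AcLys-BDA internal standard, SPE cleanup, then UHPLC-ESI⁺-MS/MS (MRM m/z 269.2/164.2). Untreated negative control; n = 3–6.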

pRH = assay: GSH depletion in pRH after exposure to 2-MF; format: cell-based, rat; conditions: data not shown
[3] = system: rat liver microsomes (RLM); format: in vitro ADME; conditions: RLM, untr.; II) low substrate concentrations (10 and 100 μM 2-MF); 10 min
How it was run: (§1)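 Pooled liver microsomes (male Sprague–Dawley rat; mixed-gender human) at 1.0 mg protein/mL in 50 mM phosphate or Tris buffer with 3 mM MgCl₂ and 4 mM AcLys trap. Preincubated with 2-MF (10–750 μM) for 5 min at 37 °C, NADPH-started, 10 min. Stopped with cold MeCN containing 1 μM AcLys-BDA; AcLys-AcA by HPLC-MS/MS. Kinetics fitted biphasically; heat-inactivated and no-NADPH controls; n = 3–6.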

[4] = Cytotoxicity via cell viability using resazurin reduction in pRH; format: cell-based; conditions: male, Wistar, rat, primary rat hepatocytes
CYP 2E1 [5] = target: CYP 2E1 (Homo sapiens, UniProt P05181); format: in vitro ADME; conditions: Supersomes CYP 2E1, 100 and 500 μM 2-MF, 10, 30 or 60 min; negative control without NADPH
[6] = system: human liver microsomes (HLM); format: in vitro ADME; conditions: 10 min
How it was run: as §1

HepG2 cells = assay: GSH depletion in HepG2 cells after exposure to 2-MF; format: cell-based; conditions: data not shown
[7] = Chemical reaction of AcA with AcCys, adduct determined by HPLC-MS/MS; format: physicochemical; conditions: AcA (1 μM) with AcCys (4 mM) in water, 37 °C
How it was run: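 Mixture shaken at 600 rpm and sampled over incubation time. Adduct was detected by HPLC-ESI⁺-MS/MS on a Synergi Hydro-RP column with a formic acid/acetonitrile gradient, MRM quantifier m/z 241.9/112.9, and reported as peak area (AUC). n = 3, mean ± standard deviation.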

[8] = Chemical reaction of AcA with AcLys, adduct determined by HPLC-MS/MS; format: physicochemical
How it was run: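 AcA was at 10 μM; the mixture was shaken at 600 rpm to mimic the microsomal incubation matrix and sampled over time. AcLys-AcA was measured by HPLC-ESI⁺-MS/MS. n = 3, mean ± standard deviation.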

[9] = Stability of AcLys-AcA in solvents; format: physicochemical
[10] = system: rat liver microsomes (RLM); conditions: untr., 50 μM furan, ref Gates et al. (2012) [30]; cited from earlier work
CYP 2E1 [11] = conditions: cited from earlier work
[12] = system: human liver microsomes (HLM); conditions: 50 μM furan, ref Gates et al. (2012) [30]; cited from earlier work
CYP 2E1 [13] = conditions: ref Peterson et al. (2005) [32]; cited from earlier work
[14] = system: rat liver microsomes (RLM); conditions: pretr., ref Peterson et al. (2005) [32]; cited from earlier work
[15] = 20 or 400 μM furan, ref Gates et al. (2012) [30]

Chain of CYP 2E1 (Homo sapiens, UniProt P05181) (P05181 whole entry): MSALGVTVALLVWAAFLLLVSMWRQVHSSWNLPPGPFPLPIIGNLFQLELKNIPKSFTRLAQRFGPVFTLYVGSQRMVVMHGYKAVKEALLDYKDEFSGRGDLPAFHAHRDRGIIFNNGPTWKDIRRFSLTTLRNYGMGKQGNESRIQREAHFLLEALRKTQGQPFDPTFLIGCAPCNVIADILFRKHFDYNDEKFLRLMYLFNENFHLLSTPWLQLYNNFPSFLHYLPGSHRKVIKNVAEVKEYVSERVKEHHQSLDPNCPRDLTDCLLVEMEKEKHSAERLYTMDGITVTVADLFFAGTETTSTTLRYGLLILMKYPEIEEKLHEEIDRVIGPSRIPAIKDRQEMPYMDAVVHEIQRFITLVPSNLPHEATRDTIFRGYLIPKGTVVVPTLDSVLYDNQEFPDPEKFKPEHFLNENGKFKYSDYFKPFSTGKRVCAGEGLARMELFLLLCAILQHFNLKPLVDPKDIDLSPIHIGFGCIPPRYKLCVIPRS

SMILES: Cc1ccco1 [2-MF, 2-Methylfuran]
vmax ([1]; RLM from untreated rats, Eadie-Hofstee): 0.53 μmol/2 mg microsomal protein/min
Km ([1]; pretr. (phenobarbital)): 463 µM
Km ([1]; untr., 2.5–20 mM total 2-MF): 1420 µM
vmax ([1]; rats pretreated with phenobarbital): 0.81 μmol/2 mg microsomal protein/min
AcCys-AcA formation in cell supernatants [2]: No evidence of AcCys-AcA formation
formation of AcLys-AcA in cell supernatants [2]: detected
AcLys-AcA in cell supernatant compared to the negative control ([2]; 100 μM 2-MF, 1 h): significant increase
depletion of GSH (pRH): no depletion of GSH
vmax [3]: 0.09 μmol/(mg prot.·min)
EC50 at 24 h [4]: 551 ± 53.1 µM
AcA formation compared to the negative control (CYP 2E1 [5]): significant formation of AcA
vmax ([6]; HLM; I) high substrate concentrations (250, 500, 750 μM 2-MF)): 0.88 μmol/(mg prot.·min)
vmax ([6]; HLM; II) low substrate concentrations (10 and 100 μM 2-MF)): 0.12 μmol/(mg prot.·min)
depletion of GSH (HepG2 cells): no depletion of GSH

time to completion of adduct formation [7]: < 1 min
AcCys-AcA formation in cell supernatants [2]: No evidence of AcCys-AcA formation
formation of AcLys-AcA in cell supernatants [2]: detected
AcLys-AcA in cell supernatant compared to the negative control ([2]; 0.5 μM AcA, 48 h): differed significantly
AcLys-AcA in cell supernatant compared to the negative control ([2]; 5 μM AcA, all time points (1–48 h)): highly significant increase
time to completion of adduct formation ([8]; AcA (1; 10 μM) with AcLys (4 mM) in K2HPO4 buffer (50 mM, pH 7.4), 37 °C): < 1 min
SMILES: CC(=O)C=CC=O [AcA, 3-acetylacrolein]
EC50 at 24 h [4]: 8.5 ± 1.3 µM

stability of adduct yield ([8]; reaction mixture of AcA with AcLys (4 mM) in K2HPO4 buffer pH 7.4, 37 °C): stable for up to 24 h
stability (NMR) ([9]; in organic solvents): unstable
stability of NMR and MS signals ([9]; in water): stable
SMILES: CC(=O)N[C@@H](CCCCN1C(=O)C=CC1C)C(=O)O (stereo partly drawn) [AcLys-AcA, L-2-Acetamido-6-(2-methyl-5-oxo-2,5-dihydro-1H-pyrrol-1-yl)hexanoic Acid]

SMILES: c1ccoc1 [Furan]
vmax [10]: 0.0016 μmol/(mg prot.·min)
Km (CYP 2E1 [11]; [15]): 24 ± 13 µM
kcat (CYP 2E1 [11]; [15]): 34 ± 4 μmol/(μmol CYP·min)
vmax (CYP 2E1 [11]; 20 or 400 μM furan, ref [30]): 34 ± 4 pmol BDA/pmol CYP/min
Ecat (CYP 2E1 [11]; ref Gates et al. (2012) [30]): 1.4
vmax [12]: 0.0013 μmol/(mg prot.·min)
Ecat (CYP 2E1 [13]): 3.9e-1
Km (CYP 2E1 [13]): 65.1 ± 16.4 µM
kcat (CYP 2E1 [13]): 26 μmol/(μmol CYP·min)
Km [14]: 18.5 ± 6.8 µM
